Measured values taken from ChEMBL document CHEMBL4038284, “Synthesis of novel quinoline-based 4,5-dihydro-1H-pyrazoles as potential anticancer, antifungal, antibacterial and antiprotozoal agents” (Eur J Med Chem, 2017).
≈ marks a conversion by molar mass, not a printed value. Calls of active or inactive are those of the source. No cut-off for these calls is given here.

Key:
Candida albicans [1] = test: Growth inhibition of Candida albicans ATCC 10231 at 7.8 ug/ml incubated for 48 hrs under dark condition by broth microdilution method relative to control; format: functional; settings: ATCC 10231, 48 h, read-out: GI
Outline: (§1)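 CLSI M27-A3 broth microdilution in RPMI-1640, DMSO ≤1%. Inoculum 1-5 × 10^3 CFU/mL. Incubated 48 h at 30 °C, dark. % inhibition = 100 − (OD405 test − sterility control)/(OD405 growth control − sterility control), with growth and sterility control wells. Triplicate.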

HOP-62 = test: Growth inhibition of human HOP62 cells at 10 uM incubated for 48 hrs by sulforhodamine B assay; format: functional, cell-based
Outline: (§2)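 NCI 60-cell-line screen at a single 10 µM dose. Cells in RPMI-1640 with 5% FBS and 2 mM L-glutamine, pre-incubated 24 h, then treated for 48 h at 37 °C. TCA fixation, sulforhodamine B staining, absorbance at 515 nm. Percentage growth calculated against time-zero and untreated controls.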

Cryptococcus neoformans [2] = test: Growth inhibition of Cryptococcus neoformans ATCC 32264 at 3.4 ug/ml incubated for 48 hrs under dark condition by broth microdilution method relative to control; format: functional; settings: ATCC 32264, 48 h, read-out: GI
Cryptococcus neoformans [3] = test: Growth inhibition of Cryptococcus neoformans ATCC 32264 at 250 ug/ml incubated for 48 hrs under dark condition by broth microdilution method relative to control; format: functional; settings: ATCC 32264, 48 h, read-out: GI; outline: as §1
OVCAR-4 = test: Growth inhibition of human OVCAR4 cells at 10 uM incubated for 48 hrs by sulforhodamine B assay; format: functional, cell-based
Outline: (§3)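 NCI 60-line panel, single 10 μM dose. Cells were grown in RPMI-1640 with 5% FBS and 2 mM L-glutamine and pre-incubated 24 h before compound addition (DMSO stock). Exposure was 48 h at 37 °C, 5% CO2. Cells were fixed with cold TCA (10% final), stained with 0.4% SRB, bound dye dissolved in 10 mM Tris base, A515 read. Growth was taken relative to time-zero and untreated control plates.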

UACC-62 = test: Growth inhibition of human UACC62 cells at 10 uM incubated for 48 hrs by sulforhodamine B assay; format: functional, cell-based
Outline: (§4)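 NCI-60 single-dose screen at 10 µM for 48 h. Cells were grown in RPMI-1640 with 5% FBS and 2 mM L-glutamine and preincubated 24 h before compound. Time-zero plates were TCA-fixed at compound addition. After exposure, cells were TCA-fixed, stained with SRB and read at 515 nm. Percentage growth was calculated against time-zero and untreated-control absorbances.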

MDA-MB-468 = test: Growth inhibition of human MDA-MB-468 cells at 10 uM incubated for 48 hrs by sulforhodamine B assay; format: functional, cell-based; outline: as §3
Cryptococcus neoformans [4] = test: Growth inhibition of Cryptococcus neoformans ATCC 32264 at 125 ug/ml incubated for 48 hrs under dark condition by broth microdilution method relative to control; format: functional; settings: ATCC 32264, 48 h, read-out: GI; outline: as §1
Klebsiella pneumoniae [5] = test: Antibacterial activity against carbapenemase positive Klebsiella pneumoniae BAA 1705 after 24 hrs by resazurin dye based microdilution assay; format: functional; settings: BAA 1705, 24 h
Outline: (§5)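 MIC taken as the lowest concentration giving visible inhibition and/or by resazurin (1 mg/mL). Gentamicin was the control. Run in duplicate, repeated at least three times.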

HCT-116 = test: Growth inhibition of human HCT116 cells at 10 uM incubated for 48 hrs by sulforhodamine B assay; format: functional, cell-based; outline: as §2
786-0 = test: Growth inhibition of human 786-0 cells at 10 uM incubated for 48 hrs by sulforhodamine B assay; format: functional, cell-based; outline: as §2
ACHN = test: Growth inhibition of human ACHN cells at 10 uM incubated for 48 hrs by sulforhodamine B assay; format: functional, cell-based; outline: as §2
SR = test: Growth inhibition of human SR cells at 10 uM incubated for 48 hrs by sulforhodamine B assay; format: functional, cell-based; outline: as §4
UACC-257 = test: Growth inhibition of human UACC257 cells at 10 uM incubated for 48 hrs by sulforhodamine B assay; format: functional, cell-based; outline: as §4
Cryptococcus neoformans [6] = test: Antifungal activity against Cryptococcus neoformans ATCC 32264 incubated for 48 hrs under dark condition by broth microdilution method; format: functional; settings: ATCC 32264, 48 h
Outline: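 CLSI M27-A3 broth microdilution in RPMI-1640, DMSO ≤1%, compounds at 250-0.98 µg/mL final. Inoculum 1-5 × 10^3 CFU/mL. Incubated 48 h at 30 °C in a moist dark chamber, read at OD405. MIC80 and MIC50 taken from % inhibition dose-response curves (mean ± SEM, triplicate). Amphotericin B was the positive control.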

K562 = test: Growth inhibition of human K562 cells at 10 uM incubated for 48 hrs by sulforhodamine B assay; format: functional, cell-based; outline: as §3
Klebsiella pneumoniae [7] = test: Antibacterial activity against ESBL positive Klebsiella pneumoniae ATCC 700603 after 24 hrs by resazurin dye based microdilution assay; format: functional; settings: Klebsiella pneumoniae, 700603, 24 h; outline: as §5
HCC 2998 = test: Growth inhibition of human HCC2998 cells at 10 uM incubated for 48 hrs by sulforhodamine B assay; format: functional, cell-based; outline: as §2
NCI-H522 = test: Growth inhibition of human NCI-H522 cells at 10 uM incubated for 48 hrs by sulforhodamine B assay; format: functional, cell-based; outline: as §3
MOLT-4 = test: Growth inhibition of human MOLT4 cells at 10 uM incubated for 48 hrs by sulforhodamine B assay; format: functional, cell-based; outline: as §3
OVCAR-3 = test: Growth inhibition of human OVCAR3 cells at 10 uM incubated for 48 hrs by sulforhodamine B assay; format: functional, cell-based; outline: as §3
BT-549 = test: Growth inhibition of human BT549 cells at 10 uM incubated for 48 hrs by sulforhodamine B assay; format: functional, cell-based; outline: as §2
Candida albicans [8] = test: Growth inhibition of Candida albicans ATCC 10231 at 250 ug/ml incubated for 48 hrs under dark condition by broth microdilution method relative to control; format: functional; settings: ATCC 10231, 48 h, read-out: GI; outline: as §1
Neisseria gonorrhoeae = test: Antibacterial activity against beta lactamase positive Neisseria gonorrhoeae ATCC 31426 by oxidase test; format: functional
Outline: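 Agar dilution MIC on GC agar with 1% isovitalex containing increasing compound concentrations. Plates inoculated with about 1×10^4 CFU (5 µL). MIC is the lowest concentration that inhibited growth, with growth confirmed by oxidase test. Run in duplicate, repeated at least three times.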

Leishmania panamensis = test: Antileshmanial activity against EpiR/GFP fused Leishmania panamensis MHOM/CO/87/UA140 intracellular amastigotes infected in human […] cells after 72 hrs by flow cytometric method; format: functional, cell-based; settings: MHOM/CO/87/UA140, 72 h
Outline: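 PMA-treated U-937 cells (3 × 10^5 cells/mL) infected with stationary-phase GFP L. panamensis promastigotes (15:1), 3 h at 34 °C, then washed. After 24 h, compounds added at 50, 12.5, 3.125 and 0.78 µg/mL for 72 h at 37 °C. EC50 by Probit; triplicate, two experiments.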

Hs-578T = test: Growth inhibition of human Hs578T cells at 10 uM incubated for 48 hrs by sulforhodamine B assay; format: functional, cell-based; outline: as §3
SF-539 = test: Growth inhibition of human SF539 cells at 10 uM incubated for 48 hrs by sulforhodamine B assay; format: functional, cell-based; outline: as §3
RXF 393 = test: Growth inhibition of human RXF393 cells at 10 uM incubated for 48 hrs by sulforhodamine B assay; format: functional, cell-based; outline: as §3

COc1ccc(C2=NN(C=O)C(c3cccc(Nc4ccnc5cc(Cl)ccc45)c3)C2)cc1 (stereo not drawn)
inhibition of growth at 7.8 µg/mL (Candida albicans [1]): 7.43% | growth inhibition (GI) (HOP-62): Active | inhibition of growth at 3.4 µg/mL (Cryptococcus neoformans [2]): 4.06% | inhibition of growth at 250 µg/mL (Cryptococcus neoformans [3]): 55.4% | growth inhibition (GI) (OVCAR-4): Active | growth inhibition (GI) (UACC-62): Active | growth inhibition (GI) (MDA-MB-468): Active | inhibition of growth at 125 µg/mL (Cryptococcus neoformans [4]): 52.5% | MIC (Klebsiella pneumoniae [5]): > 1000 µg/mL | growth inhibition (GI) (HCT-116): Active | growth inhibition (GI) (786-0): Active | growth inhibition (GI) (ACHN): Active | growth inhibition (GI) (SR): Active | growth inhibition (GI) (UACC-257): Active | MIC50 (Cryptococcus neoformans [6]): 125 µg/mL (≈ 274 µM) | MIC80 (Cryptococcus neoformans [6]): ≥ 250 µg/mL | growth inhibition (GI) (K562): Active | MIC (Klebsiella pneumoniae [7]): > 1000 µg/mL | growth inhibition (GI) (HCC 2998): Active | growth inhibition (GI) (NCI-H522): Active | growth inhibition (GI) (MOLT-4): Active | growth inhibition (GI) (OVCAR-3): Active | growth inhibition (GI) (BT-549): Active | inhibition of growth at 250 µg/mL (Candida albicans [8]): 34.5% | MIC (Neisseria gonorrhoeae): > 1000 µg/mL | EC50 (Leishmania panamensis): 33.1 µg/mL (≈ 72.5 µM) | growth inhibition (GI) (Hs-578T): Active | growth inhibition (GI) (SF-539): Active | growth inhibition (GI) (RXF 393): Active

COc1ccc(C(=O)/C=C/c2cccc(Nc3ccnc4cc(Cl)ccc34)c2)cc1
inhibition of growth at 7.8 µg/mL (Candida albicans [1]): 12.5% | growth inhibition (GI) (HOP-62): Active | inhibition of growth at 3.4 µg/mL (Cryptococcus neoformans [2]): 0% | inhibition of growth at 250 µg/mL (Cryptococcus neoformans [3]): 46.1% | growth inhibition (GI) (OVCAR-4): Active | growth inhibition (GI) (UACC-62): Active | growth inhibition (GI) (MDA-MB-468): Active | inhibition of growth at 125 µg/mL (Cryptococcus neoformans [4]): 34.4% | MIC (Klebsiella pneumoniae [5]): > 1000 µg/mL | growth inhibition (GI) (HCT-116): Active | growth inhibition (GI) (786-0): Active | growth inhibition (GI) (ACHN): Active | growth inhibition (GI) (SR): Active | growth inhibition (GI) (UACC-257): Active | MIC50 (Cryptococcus neoformans [6]): ≥ 250 µg/mL | MIC80 (Cryptococcus neoformans [6]): ≥ 250 µg/mL | growth inhibition (GI) (K562): Active | MIC (Klebsiella pneumoniae [7]): > 1000 µg/mL | growth inhibition (GI) (HCC 2998): Active | growth inhibition (GI) (NCI-H522): Active | growth inhibition (GI) (MOLT-4): Active | growth inhibition (GI) (OVCAR-3): Active | growth inhibition (GI) (BT-549): Active | inhibition of growth at 250 µg/mL (Candida albicans [8]): 59.6% | MIC (Neisseria gonorrhoeae): > 1000 µg/mL | EC50 (Leishmania panamensis): 2.65 µg/mL (≈ 6.39 µM) | growth inhibition (GI) (Hs-578T): Active | growth inhibition (GI) (SF-539): Active | growth inhibition (GI) (RXF 393): Active

O=Cc1cccc(Nc2ccnc3cc(Cl)ccc23)c1
inhibition of growth at 7.8 µg/mL (Candida albicans [1]): 1.48% | inhibition of growth at 3.4 µg/mL (Cryptococcus neoformans [2]): 5.03% | inhibition of growth at 250 µg/mL (Cryptococcus neoformans [3]): 100% | inhibition of growth at 125 µg/mL (Cryptococcus neoformans [4]): 38.5% | MIC (Klebsiella pneumoniae [5]): 250 µg/mL (≈ 884 µM) | MIC50 (Cryptococcus neoformans [6]): 250 µg/mL (≈ 884 µM) | MIC80 (Cryptococcus neoformans [6]): 250 µg/mL (≈ 884 µM) | MIC (Klebsiella pneumoniae [7]): > 1000 µg/mL | inhibition of growth at 250 µg/mL (Candida albicans [8]): 59.2% | MIC (Neisseria gonorrhoeae): 500 µg/mL (≈ 1770 µM) | EC50 (Leishmania panamensis): 0.96 µg/mL (≈ 3.4 µM)

O=CN1N=C(c2ccc(Cl)cc2)CC1c1cccc(Nc2ccnc3cc(Cl)ccc23)c1 (stereo not drawn)
inhibition of growth at 7.8 µg/mL (Candida albicans [1]): 12% | growth inhibition (GI) (HOP-62): Active | inhibition of growth at 3.4 µg/mL (Cryptococcus neoformans [2]): 37.7% | inhibition of growth at 250 µg/mL (Cryptococcus neoformans [3]): 79.9% | growth inhibition (GI) (OVCAR-4): Active | growth inhibition (GI) (UACC-62): Active | growth inhibition (GI) (MDA-MB-468): Active | inhibition of growth at 125 µg/mL (Cryptococcus neoformans [4]): 75.7% | MIC (Klebsiella pneumoniae [5]): > 1000 µg/mL | growth inhibition (GI) (HCT-116): Active | growth inhibition (GI) (786-0): Active | growth inhibition (GI) (ACHN): Active | growth inhibition (GI) (SR): Active | growth inhibition (GI) (UACC-257): Active | MIC50 (Cryptococcus neoformans [6]): 31.2 µg/mL (≈ 67.7 µM) | MIC80 (Cryptococcus neoformans [6]): ≥ 250 µg/mL | growth inhibition (GI) (K562): Active | MIC (Klebsiella pneumoniae [7]): > 1000 µg/mL | growth inhibition (GI) (HCC 2998): Active | growth inhibition (GI) (NCI-H522): Active | growth inhibition (GI) (MOLT-4): Active | growth inhibition (GI) (OVCAR-3): Active | growth inhibition (GI) (BT-549): Active | inhibition of growth at 250 µg/mL (Candida albicans [8]): 67.5% | MIC (Neisseria gonorrhoeae): > 1000 µg/mL | EC50 (Leishmania panamensis): 281 µg/mL (≈ 609 µM) | growth inhibition (GI) (Hs-578T): Active | growth inhibition (GI) (SF-539): Active | growth inhibition (GI) (RXF 393): Active
